GI50 and inhibition data for 21 compounds are collected here from ChEMBL document CHEMBL1955742, “Synthesis and SAR studies of phenanthroindolizidine and phenanthroquinolizidine alkaloids as potent anti-tumor agents” (2012).

Holding throughout (type): functional
Assay [1] relates to HL-60. The assay is described as follows: Antiproliferative activity against human HL60 cells after 72 hrs by SRB assay. An outline of the steps:
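HL60 human promyelocytic leukemia cells were seeded and grown for 24 h, then given compounds and cultured for another 72 h. Read-out was SRB, per the table footnote. GI50 was obtained by the Logit method from three or more independent experiments.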

Assay [2] deals with A549. Nature of the assay: Antiproliferative activity against human A549 cells after 72 hrs by MTT assay. The essentials: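 A549 human lung adenocarcinoma epithelial cells were seeded and grown for 24 h, then exposed to compounds for a further 72 h. Proliferation was read by MTT, as assigned in the table footnote. GI50 was calculated by the Logit method from at least three independent experiments.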

Assay [3] concerns HL-60. The assay is described as follows: Antiproliferative activity against human HL60 cells at 10^-8 mol/L after 72 hrs by SRB assay. Particulars: HL-60, 72 h.
The subject of assay [4] is HL-60. The assay is described as follows: Antiproliferative activity against human HL60 cells at 10^-7 mol/L after 72 hrs by SRB assay. To be noted: HL-60, 72 h.
Assay [5] relates to HL-60. The assay is described as follows: Antiproliferative activity against human HL60 cells at 10^-6 mol/L after 72 hrs by SRB assay. Particulars: HL-60, 72 h.
Assay [6] concerns A549. The assay is described as follows: Antiproliferative activity against human A549 cells at 10^-6 mol/L after 72 hrs by MTT assay. Particulars: A549, 72 h.
For assay [7], the system named is A549. Nature of the assay: Antiproliferative activity against human A549 cells at 10^-8 mol/L after 72 hrs by MTT assay. To be noted: A549, 72 h.
The subject of assay [8] is A549. Nature of the assay: Antiproliferative activity against human A549 cells at 10^-7 mol/L after 72 hrs by MTT assay. To be noted: A549, 72 h.

SMILES strings stand for the structures.

Take `COc1ccc2c3c(c4cc(OC)c(OC)cc4c2c1)CN1CCC[C@H]1[C@H]3O`: the concentration for 50% growth inhibition (GI50) in assay [1] (Homo sapiens, HL-60, 72 h) was under 1 nM; in assay [2] (Homo sapiens, A549, 72 h), 30 nM.

For the compound `COc1ccc2c3c(c4cc(OC)c(OC)cc4c2c1)CN1CCC[C@@H]1[C@@H]3O`, the GI50 in assay [1] (Homo sapiens, HL-60, 72 h) was 300 nM; in assay [2] (Homo sapiens, A549, 72 h), 3700 nM.

Take `COc1ccc2c3c(c4cc(OC)c(OC)cc4c2c1)CN1CCC[C@H]1C3`: the GI50 came to 60 nM in assay [1] (Homo sapiens, HL-60, 72 h) and 90 nM in assay [2] (Homo sapiens, A549, 72 h).

As to `COc1ccc2c3c(c4cc(OC)c(OC)cc4c2c1)[C@H](NC(C)=O)[C@@H]1CCCN1C3`, the 50% growth inhibitory concentration (GI50) in assay [1] (Homo sapiens, HL-60, 72 h) amounted to 50 nM; in assay [2] (Homo sapiens, A549, 72 h), 50 nM.

Turning to `COc1ccc2c3c(c4cc(OC)c(OC)cc4c2c1)CN1CCC[C@@H]1C3`, the GI50 in assay [1] (Homo sapiens, HL-60, 72 h) turned out to be 300 nM; in assay [2] (Homo sapiens, A549, 72 h) it was 700 nM.

`COc1cc2c3c(c4ccc(O)cc4c2cc1OC)CN1CCC[C@H]1C3`: the GI50 in assay [1] (Homo sapiens, HL-60, 72 h) was determined as 100 nM; in assay [2] (Homo sapiens, A549, 72 h) it was 40 nM. Besides, the inhibition at 0.01 µM in assay [3] stood at 37.4%; in assay [7], 21.9%. Further, the inhibition at 0.1 µM was determined as 76.1% in assay [4] and 71.3% in assay [8]. For the same compound, the inhibition at 1 µM is 85.8% in assay [5] and 85.9% in assay [6].

Regarding `COc1cc2c3c(c4cc(OC)c(OC)cc4c2cc1OC)[C@@H](O)[C@H]1CCCN1C3`, the inhibition at 0.01 µM in assay [3] stood at 12.7%; in assay [7], 12.3%. For the same compound, the results for the inhibition at 0.1 µM in assay [4] and in assay [8] were 37.1% and 31.3%, respectively. The inhibition at 1 µM in assay [5] came to 76%; in assay [6], 68.9%. The compound also displayed a GI50 in assay [2] (Homo sapiens, A549, 72 h) of 1290 nM.

Consider `COc1cc2c3c(c4cc(OC)c(OC)cc4c2cc1OC)[C@H](O)[C@H]1CCCN1C3`, for which the inhibition at 0.01 µM in assay [3] turned out to be 12.1%; in assay [7] it was 5%. Also, the inhibition at 0.1 µM in assay [4] was 16.1%; in assay [8], 5.6%. Moreover, the inhibition at 1 µM in assay [5] turned out to be 27%; in assay [6], 17.9%.

In the case of `COc1ccc2c3c(c4cc(OC)c(OC)cc4c2c1)[C@H](O)[C@@H]1CCCN1C3`, the 50% growth inhibitory concentration (GI50) in assay [1] (Homo sapiens, HL-60, 72 h) is over 10000 nM; in assay [2] (Homo sapiens, A549, 72 h) it was over 10000 nM.

`COc1ccc2c3c(c4cc(OC)c(OC)cc4c2c1)[C@@H](O)[C@H]1CCCN1C3`: the GI50 is over 10000 nM in assay [1] (Homo sapiens, HL-60, 72 h) and over 10000 nM in assay [2] (Homo sapiens, A549, 72 h).

In the case of `COc1cc2c3c(c4cc(OC)c(OC)cc4c2cc1OC)[C@H](N)[C@@H]1CCCN1C3`, the 50% growth inhibitory concentration (GI50) came out at 300 nM in assay [1] (Homo sapiens, HL-60, 72 h) and 1100 nM in assay [2] (Homo sapiens, A549, 72 h).

As for `COc1ccc2c3c(c4cc(OC)c(OC)cc4c2c1)[C@H](N)[C@@H]1CCCN1C3`, the concentration for 50% growth inhibition (GI50) in assay [1] (Homo sapiens, HL-60, 72 h) amounted to 1600 nM; in assay [2] (Homo sapiens, A549, 72 h), 400 nM.

Turning to `COc1ccc2c3c(c4cc(OC)c(OC)cc4c2c1)CN1CCC[C@H]1[C@H]3N`, the GI50 stood at 50 nM in assay [1] (Homo sapiens, HL-60, 72 h) and 100 nM in assay [2] (Homo sapiens, A549, 72 h).

As to `COc1cc2c3c(c4cc(OC)c(OC)cc4c2cc1OC)[C@H](NC(C)=O)[C@@H]1CCCN1C3`, the GI50 is over 10000 nM in assay [1] (Homo sapiens, HL-60, 72 h) and over 10000 nM in assay [2] (Homo sapiens, A549, 72 h).

For the compound `COc1ccc2c3c(c4cc(OC)c(OC)cc4c2c1)CN1CCC[C@H]1[C@H]3NC(C)=O`, the GI50 in assay [1] (Homo sapiens, HL-60, 72 h) amounted to 1200 nM; in assay [2] (Homo sapiens, A549, 72 h) it was 1500 nM.

As to `COc1cc2c3c(c4cc(OC)c(OC)cc4c2cc1OC)[C@H](NC(=O)C(C)(C)C)[C@@H]1CCCN1C3`, the concentration for 50% growth inhibition (GI50) was over 10000 nM in assay [1] (Homo sapiens, HL-60, 72 h) and over 10000 nM in assay [2] (Homo sapiens, A549, 72 h).

On to `COc1ccc2c3c(c4cc(OC)c(OC)cc4c2c1)[C@H](NC(=O)C(C)(C)C)[C@@H]1CCCN1C3`, for which the GI50 in assay [1] (Homo sapiens, HL-60, 72 h) is over 10000 nM; in assay [2] (Homo sapiens, A549, 72 h), over 10000 nM.

Take `COc1ccc2c3c(c4cc(OC)c(OC)cc4c2c1)CN1CCC[C@H]1[C@H]3NC(=O)C(C)(C)C`: the GI50 is over 10000 nM in assay [1] (Homo sapiens, HL-60, 72 h) and over 10000 nM in assay [2] (Homo sapiens, A549, 72 h).

With `COc1cc2c3c(c4cc(OC)c(OC)cc4c2cc1OC)CN1CCCC[C@H]1C3`, the concentration for 50% growth inhibition (GI50) was under 1 nM in assay [1] (Homo sapiens, HL-60, 72 h) and 60 nM in assay [2] (Homo sapiens, A549, 72 h).

With `COc1cc2c3c(c4cc(OC)c(OC)cc4c2cc1OC)CN1CCCC[C@@H]1C3`, the concentration for 50% growth inhibition (GI50) was under 1 nM in assay [1] (Homo sapiens, HL-60, 72 h) and under 1 nM in assay [2] (Homo sapiens, A549, 72 h).

In the case of `COc1ccc2c3c(c4cc(OC)c(OC)cc4c2c1)C[C@@H]1CCCCN1C3`, the concentration for 50% growth inhibition (GI50) in assay [1] and in assay [2] was under 1 nM in each case.
